From ChEMBL document CHEMBL2424598, “Identification and optimization of pteridinone Toll-like receptor 7 (TLR7) agonists for the oral treatment of viral hepatitis” (J Med Chem, 2013)
The source made the active and inactive calls. The calls are words filed in the database; no cut-off is given here.

Tests used:
[1] = target: T1, Toll-like receptor 8 (Homo sapiens) (UniProt Q9NR97); assay: Agonist activity at TLR8-mediated TNFalpha production in human PBMC assessed as minimum concentration of compound necessary to generate >3 fold of cytokine levels relative to control
T1 sequence (whole entry): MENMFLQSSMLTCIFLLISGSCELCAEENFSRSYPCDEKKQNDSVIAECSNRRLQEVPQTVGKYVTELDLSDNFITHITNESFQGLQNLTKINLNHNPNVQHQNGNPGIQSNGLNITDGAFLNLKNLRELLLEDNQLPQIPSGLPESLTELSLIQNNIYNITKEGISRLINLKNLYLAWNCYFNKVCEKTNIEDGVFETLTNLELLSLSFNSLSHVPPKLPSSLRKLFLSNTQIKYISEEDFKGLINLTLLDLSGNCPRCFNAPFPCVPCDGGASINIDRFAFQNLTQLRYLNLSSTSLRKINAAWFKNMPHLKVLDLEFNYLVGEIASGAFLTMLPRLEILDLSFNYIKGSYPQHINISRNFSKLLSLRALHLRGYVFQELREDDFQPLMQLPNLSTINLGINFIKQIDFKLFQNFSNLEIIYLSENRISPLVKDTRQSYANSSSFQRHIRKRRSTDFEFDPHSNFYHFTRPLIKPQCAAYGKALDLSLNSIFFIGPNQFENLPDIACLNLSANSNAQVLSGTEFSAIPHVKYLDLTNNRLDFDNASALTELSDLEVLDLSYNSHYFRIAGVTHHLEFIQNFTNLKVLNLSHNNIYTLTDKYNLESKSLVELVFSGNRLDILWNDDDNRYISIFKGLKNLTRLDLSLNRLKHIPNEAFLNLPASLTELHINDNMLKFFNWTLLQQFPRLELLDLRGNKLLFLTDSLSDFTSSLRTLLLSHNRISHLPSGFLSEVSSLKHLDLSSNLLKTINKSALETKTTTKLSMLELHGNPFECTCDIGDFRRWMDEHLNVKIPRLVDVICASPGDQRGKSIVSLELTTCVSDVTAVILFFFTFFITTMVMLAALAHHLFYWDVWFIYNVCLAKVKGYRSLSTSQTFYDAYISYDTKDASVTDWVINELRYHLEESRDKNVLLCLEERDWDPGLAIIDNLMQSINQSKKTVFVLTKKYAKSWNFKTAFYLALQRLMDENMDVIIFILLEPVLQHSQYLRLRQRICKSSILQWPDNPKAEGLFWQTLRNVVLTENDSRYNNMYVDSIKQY
Outline: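 Cryopreserved human PBMCs from leukapheresis of one healthy donor, chosen as a consistent responder to TLR7 stimulation; 24 h incubation with compound over an eight-point concentration range. TNF-α read from dose-response curves. MEC is the lowest concentration giving cytokine levels at least 3-fold above untreated control cultures.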

[2] = Half life in human liver microsomes; type: ADME, Microsome
Cynomolgus monkey [3] = assay: Agonist activity at […] in cynomolgus monkey assessed as increase of serum IFNalpha level at 2 mg/kg, po after 1 to 24 hrs by ELISA; type: functional, Macaca fascicularis
Outline: (§1)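 Healthy male cynomolgus monkeys, n = 3 per group, dosed either by 30 min iv infusion or orally. Serum was sampled predose and at 1, 2, 4, 8, 12 and 24 h postdose. IFN-α was measured by species-specific ELISA (limit of detection 130 pg/mL) and reported as mean peak serum level ± SD.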

Cynomolgus monkey [4] = assay: Agonist activity at […] in cynomolgus monkey assessed as increase of serum IFNalpha level at 1 mg/kg, po after 1 to 24 hrs by ELISA; type: functional, Macaca fascicularis; outline: as §1
Cynomolgus monkey [5] = assay: Agonist activity at […] in cynomolgus monkey assessed as increase of serum IFNalpha level at 0.1 mg/kg, po after 1 to 24 hrs by ELISA; type: functional, Macaca fascicularis; outline: as §1
[6] = Half life in monkey liver microsomes; type: ADME, Macaca mulatta, Microsome; conditions: rhesus monkey
Cynomolgus monkey [7] = assay: Agonist activity at […] in cynomolgus monkey assessed as increase of serum IFNalpha level at 0.3 mg/kg, po after 1 to 24 hrs by ELISA; type: functional, Macaca fascicularis; outline: as §1
Cynomolgus monkey [8] = assay: Agonist activity at […] in cynomolgus monkey assessed as increase of serum TNFalpha level at 0.3 to 1 mg/kg after 1 to 24 hrs by ELISA; conditions: Macaca fascicularis
[9] = Half life in mouse liver microsomes; type: ADME, Microsome
[10] = Volume of distribution at steady state in cynomolgus monkey at 0.1 mg/kg, iv and 0.3 mg/kg, po; type: ADME, organism-based, Macaca fascicularis; conditions: in vivo, read-out: Vdss
Outline: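 Healthy male cynomolgus monkeys, n = 3, received a 30 min iv infusion at 0.1 mg/kg or an oral dose at 0.3 mg/kg. The oral formulation was water at pH 3.1 (HCl). Plasma PK parameters (CL, Vss, F) are reported as mean ± SD.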

[11] = Cmax in cynomolgus monkey at 1 mg/kg, po; type: ADME, organism-based, Macaca fascicularis; set-up: dose 1 mg/kg, route oral; conditions: in vivo
Outline: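 Male cynomolgus monkeys, n = 3 per group, received a 30 min iv infusion or an oral dose. Compound was measured in serum (limit of quantitation 0.04 ng/mL), and Cmax is reported as the group mean.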

Cynomolgus monkey [12] = assay: Agonist activity at […] in cynomolgus monkey assessed as increase of serum TNFalpha level at 2 mg/kg after 1 to 24 hrs by ELISA

MEC [1]: 3.65 µM
half-life [2]: 30.5 min
half-life [6]: 5.9 min
half-life [9]: 4.9 min
Vd [10]: 4.1 L/kg
Cmax [11]: 20.7 ng/mL
Compound: CCCCOc1nc(N)c2c(n1)N(Cc1cccc(CN3CCCC3)c1)CC(=O)N2 [VESATOLIMOD]
Activity (Cynomolgus monkey [3]): 119000 pg/mL
Activity (Cynomolgus monkey [4]): 22367 pg/mL
Activity (Cynomolgus monkey [5]): 140 pg/mL
Activity (Cynomolgus monkey [7]): 763 pg/mL
Activity (Cynomolgus monkey [8]): inactive
Activity (Cynomolgus monkey [12]): 578 pg/mL
